EP2 mod: modulates human prostaglandin E2 receptor EP2 signaling; P43116; EP2-expressing cells, cAMP HTRF FRET, PGE2 co-stimulation; induction, % at 25 µM; hit rate 0.83% among 260,000; AID 940;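 active = compounds whose cAMP rise, as percent of the full-agonist control response, exceeds 60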;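 also: rat C6 glioma line stably carrying human EP2 under a CMV promoter; the protocol text gives 20 µM as final concentration; 100% = response of wells given 1 µM PGE2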
T cell modulator: T cell immune modulators affecting CD8 T cell-vesicle binding; hit rate 0.068% among 330,000; response (vesicle binding), % at 7 µM; 2C CD8+ T cell-vesicle binding, flow cytometry; active compounds read low; AID 2052;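 active = response, share of CD8 T cells binding vesicles, and their 90th percentile fluorescence all below set limits, cut at about 80% in these data, passing the limit was not always enough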;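 also: values below 100% mean blocked vesicle binding to the CD8+ T cells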
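Read-out – percent CD8+ FL2 mean versus row control · System – murine 2C transgenic CD8+ T lymphocytes · Times – 1.5 h cell–vesicle binding at 37 °C, then 20 min icy labelling · Control set – naked vesicles low, QL9 vesicles with vehicle high · Detection – cytometric PE anti-B7-1 and Alexa647 anti-CD8 signals after 1% paraformaldehyde fixation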
PGE2 EP2 inh: inhibitors of human EP2 prostaglandin E2 receptor. P43116. C6 glioma cells expressing human EP2, cAMP TR-FRET; cells stimulated with saturating PGE2. inhibition, % at 25 µM. hit rate 0.52% among 260,000;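 active = percent inhibition above 40 after rounding to a whole number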;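 also: rat C6 glioma host cells with rolipram phosphodiesterase inhibitor present; the protocol text gives 20 µM as final concentration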
Granule exo inh: lytic granule exocytosis inhibition. TALL-104 LAMP-1 surface exposure, flow cytometry; cells stimulated with thapsigargin and PMA. inhibition, % at 10 µM. hit rate 0.66% among 360,000;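 active = inhibition above about 55%, limit read from the data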
MC4R antag cAMP: human MC4R antagonism in cAMP assay; MC4R-expressing cells, MTII-stimulated cAMP, LANCE TR-FRET; hit rate 0.48% among 360,000; inhibition, % at 6.5 µM;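 active = inhibition above its plate's cutoff, the mean of tested wells on that plate plus 3 SD, cut at about 29% in these data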;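 also: 0% = Melanotan II alone and 100% = Melanotan II plus saturating MCL0020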
Target sequence (P32245 whole entry, looked up): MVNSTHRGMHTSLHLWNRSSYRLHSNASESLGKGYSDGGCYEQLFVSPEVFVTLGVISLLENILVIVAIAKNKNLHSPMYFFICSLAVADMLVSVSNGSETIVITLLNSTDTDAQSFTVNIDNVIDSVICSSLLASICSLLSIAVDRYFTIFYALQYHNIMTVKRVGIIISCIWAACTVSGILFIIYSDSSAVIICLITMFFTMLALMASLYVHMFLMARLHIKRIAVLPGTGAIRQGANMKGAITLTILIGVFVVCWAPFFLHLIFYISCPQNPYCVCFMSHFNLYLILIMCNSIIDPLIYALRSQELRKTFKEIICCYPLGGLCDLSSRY
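material = U2OS cells stably expressing human melanocortin 4 receptor (MC4R) | also added = Melanotan II challenge | dosing = single nominal compound dose of 6.5 µM | detection = TR-FRET with Eu-cAMP and labeled anti-cAMP, 671 nm | replication = singlicate | timing = compound 30 min, challenge 1 h, detection 1 h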
MC4R ag barr: agonists of human melanocortin 4 receptor (MC4R) beta-arrestin. activation, % at 8.9 µM. U2OS MC4R beta-arrestin complementation, luminescence; percent of melanotan II response, DMSO zero. P32245. AID 540308. hit rate 0.98% among 360,000;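 active = activation above a per-plate cutoff, the mean activation of sample wells on that plate plus 3 SD, cut at about 8% in these data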
EP2 cAMP induct: human EP2 receptor cAMP induction, negative in counter-screens | shares compounds with EP2 mod | C6 glioma EP2 cells, cAMP HTRF induction; plus low (about EC15) PGE2 agonist | calls only at 20 µM (by protocol) | hit rate 47% among 1,300 | AID 1080;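 active = cAMP induction above 50% in the main assay while under 30% in all four parallel counter assays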;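 also: rat C6 glioma cells stably expressing human EP2 receptor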
Numbers without * were called inactive; i = inactive; · = not tested or not shown; + = active, no number. A selection: hits, their analogues and other compounds. The true share with any hit is near 2.6%.

SMILES	EP2 mod	T cell modulator	PGE2 EP2 inh	Granule exo inh	MC4R antag cAMP	MC4R ag barr	EP2 cAMP induct
O=C(c1ccc(Cl)cc1)c1oc2ccccc2c1CS(=O)(=O)c1ccccc1	80*	333	3	8	1	5	+
CCOP(=O)(OCC)c1nc(-c2ccc(C)cc2)oc1NCc1ccccc1	81*	250	10	-1	14	-2	+
COc1cccc(NC(=O)CCN2C(=O)/C(=C/c3cccc(Br)c3)SC2=S)c1	4	·	10	·	·	·	·
NS(=O)(=O)c1ccc(CNC(=S)NC2CCCC2)cc1	22	374	5	-1	15	2	·
Cc1ccc(C)n1-n1cnc2scc(-c3cccs3)c2c1=O	65*	168	11	-2	1	-1	+
C=C(C)Cn1c(-c2ccccc2)nc2ccccc21	33	498	3	0	0	0	·
O=C(Nc1nc(-c2cccs2)cs1)c1ccc(Cl)cc1	8	87	4	-3	4	0	·
FC(F)(F)c1cc(CO[C@H]2CCCN[C@H]2c2ccccc2)cc(C(F)(F)F)c1	68*	·	14	·	·	·	i
COC(=O)c1ccccc1NC(=O)CSc1nnnn1C1CCCCC1	35	376	13	1	3	-1	·
CC(=O)c1sc2nc(-c3ccc(C)cc3)c3c(c2c1N)CCCC3	72*	250	18	15	1	1	+
COC(=O)c1ccc(/C=C2\CCn3c2nc2cc(C(=O)O)ccc2c3=O)cc1	·	344	·	2	12	0	·
O=C(O)c1nn(CC(=O)N(C2CCCCC2)C2CCCCC2)c(=O)c2ccccc12	83*	670	4	0	-4	1	+
O=[N+]([O-])c1ccc(Nc2nc(N/N=C/c3cccc(F)c3)nc(N3CCCC3)n2)cc1	-5	315	5	2	3	-2	·
c1ccc(-c2noc(-c3ccccc3-c3ccccc3)n2)cc1	51	202	9	-1	10	0	+
Cc1ccc(-c2csc(N(CC3CCCO3)C(=O)c3ccco3)n2)cc1 (configuration not stated)	72*	263	14	1	2	0	+
COc1ccc(/C=C2\CCC/C(=C\C=N\N(C)C)C2=O)cc1	6	298	4	37	3	-6	·
O=C(Nc1ccc2c(c1)OCO2)C1COc2ccccc2O1 (configuration not stated)	-8	159	11	-2	1	-1	·
CC(C)c1ccc(/C=N/Nc2cc(N3CCOCC3)nc(N3CCOCC3)n2)cc1	96*	353	9	6	-7	-2	+
COc1cc(NC(=O)C2CCCN2C(=O)OCc2ccccc2)cc(OC)c1 (configuration not stated)	-6	442	12	-3	-3	-1	·
COc1ccc(-c2cc(C(=O)Nc3cc(C)n(Cc4ccc(Cl)cc4)n3)no2)cc1OC	2	i	7	0	6	24*	·
O=C(COC(=O)c1sc2cc(F)ccc2c1Cl)Nc1ncc(Cl)cc1Cl	13	167	14	-2	9	0	·
CCCCn1c(C)cc(C)c(S(=O)(=O)c2ccccc2C)c1=O	78*	164	11	2	-2	0	+
CC(=O)Nc1ccc(S(=O)(=O)N(C)CC(=O)OCC(=O)N2CCN(C(=O)c3ccco3)CC2)cc1	·	417	·	-4	12	-2	·
c1ccc(C2=Nc3ccccc3NC(c3ccccc3)C2)cc1 (configuration not stated)	65*	311	1	-1	8	1	+
CN(C)CCn1c2c(c(SCC(=O)Nc3ccccc3)nc1=O)CCCC2	·	278	·	10	8	-4	·
SMILES	EP2 mod	T cell modulator	PGE2 EP2 inh	Granule exo inh	MC4R antag cAMP	MC4R ag barr	EP2 cAMP induct
CCOc1nc(-c2ccccc2O)nc2ccccc12	81*	·	6	-1	4	3	+
CC1CN(C(=O)C(C)Sc2nc(-c3ccccc3)cc(C(F)(F)F)n2)CC(C)O1 (configuration not stated)	1	·	12	·	·	·	·
CCOC(=O)c1cc(-c2ccccc2)sc1NC(=O)C(C)OC(=O)c1cccc(S(=O)(=O)N(C)C)c1 (configuration not stated)	30	181	17	-4	11	-2	·
CC1CCN(C(=O)CSc2nc3ccccc3n2CC(=O)N(C(C)C)C(C)C)CC1	-87	·	6	·	·	·	·
CC12CCC(C(=O)N(CSC(=S)N/N=C\c3ccccc3Cl)C1=O)C2(C)C (configuration not stated)	70*	110	23	0	-2	-3	i
Cc1cc([N+](=O)[O-])c(C)c(Br)c1C	52	·	15	·	·	·	i
CCN1C(=O)/C(=C2/C=CC=CN2C)SC1=S	75*	i	5	2	7	0	i
COc1ccc(-c2nc3c(c(=O)[nH]c(=O)n3Cc3ccccc3)n2Cc2ccccc2)cc1	74*	485	4	20	6	1	+
Cc1ccccc1NC(=O)C1c2cccc[n+]2CC(=O)N1Cc1ccc2c(c1)OCO2 (configuration not stated)	26	240	8	-10	4	-2	·
O=C(c1ccc(-c2ccc([N+](=O)[O-])cc2)o1)N1CCCCC1	-23	508	6	29	-4	-2	·
CC(C)(C)c1ccc2c(c1)N(CC(=O)N1CCOCC1)C(=O)CO2	·	i	·	-2	5	-2	·
Cc1ccccc1NS(=O)(=O)c1ccc2c(c1)NC(=O)CCS2	·	553	·	-1	0	-3	·
CC(C)c1ccc2c(c1)CCC1C(C)(C(N)=O)CCCC21C (configuration not stated)	52	·	5	·	·	·	+
Cc1cccc(C)c1NC(=O)CN(C)CC(=O)Nc1ccc(F)c(Cl)c1	-25	272	3	8	-5	2	·
CCOc1ccccc1OCC(=O)Nc1cc(C)on1	·	237	·	0	4	-2	·
Cc1ccc(-n2c(SCC(N)=O)nc3c(c2=O)C2(CCCC2)Cc2ccccc2-3)cc1	71*	255	13	21	24	3	i
CCCc1nc(SCC(=O)N2CCC(C)CC2)c2c(=O)n(C)c(=O)n(C)c2n1	-24	409	8	-3	3	2	·
CCSc1ncnc2sc3c(c12)CCC3	73*	407	12	0	-5	1	+
O=C(Nc1cccc(C(F)(F)F)c1)c1csc(-c2ccncc2)n1	3	297	11	0	8	0	·
CCOP(=O)(OCC)c1nc(-c2cccc3ccccc23)oc1NCc1ccc(OC)cc1	71*	594	9	6	0	-2	i

Screening data as filed in PubChem.
